Source: ChEMBL document CHEMBL4406805, “Development of Inhibitors against Mycobacterium abscessus tRNA (m1G37) Methyltransferase (TrmD) Using Fragment-Based Approaches” (J Med Chem, 2019)
Values after ≈ are worked out from the molar mass of the structure shown. Active and inactive are the calls of the source. No cut-off for these calls is given here.

Tests used:
[1] = test system: Mycobacteroides abscessus; assay: Binding affinity to Mycobacterium abscessus N-terminal His-tagged 3C protease linked full length tRNA (m1-G37) methyltransferase expressed in Escherichia coli BL21(DE3) assessed as change in melting temperature at 100 uM by SYPRO Orange dye based DSF assay
Outline: (§1)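 DSF with 10 μM Mab TrmD (His-tag cleaved) in 50 mM HEPES pH 7.5, 500 mM NaCl, 5x SYPRO Orange. Final DMSO was 5%, either as ligand stock or as DMSO alone. Samples were ramped from 25 to 95 °C in 0.5 °C steps of 30 s. ΔTm was taken relative to the DMSO control.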

[2] = Binding affinity to Mycobacterium abscessus N-terminal His-tagged 3C protease linked full length tRNA (m1-G37) methyltransferase expressed in Escherichia coli BL21(DE3) by isothermal titration calorimetry; set-up: species or system Mycobacteroides abscessus
Outline: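 ITC at 25 °C. TrmD (33 or 100 μM in cell) was dialysed overnight at 4 °C into 50 mM HEPES pH 7.5, 500 mM NaCl, 5% glycerol, with final DMSO 2–10%. Ligand:protein was 10–20:1. A 0.2 μL injection was discarded, followed by 19×2 or 39×1 μL injections at 60–150 s spacing. No-protein blanks were subtracted. Data were fitted to a one-site model (N fixed at 1 for weak binders). Mostly n = 1 with fit error; SD when n > 1.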

[3] = test system: Mycobacteroides abscessus; assay: Binding affinity to Mycobacterium abscessus N-terminal His-tagged 3C protease linked full length tRNA (m1-G37) methyltransferase expressed in Escherichia coli BL21(DE3) assessed as change in melting temperature at 5 mM by SYPRO Orange dye based DSF assay; outline: as §1
[4] = Antimycobacterial activity against Mycobacterium abscessus subsp. abscessus ATCC 19977 by CLSI M07-A9 protocol based method; assay type: functional; details: Mycobacteroides abscessus
[5] = test system: Mycobacterium tuberculosis; assay: Antimycobacterial activity against Mycobacterium tuberculosis H37Rv incubated for 2 weeks in presence of GAST-Fe medium; assay type: functional; details: 336 h
[6] = test system: Mycobacterium tuberculosis; assay: Antimycobacterial activity against Mycobacterium tuberculosis H37Rv incubated for 2 weeks in presence of 7H9/ADC medium; assay type: functional; details: 336 h
[7] = test system: Mycobacterium tuberculosis; assay: Antimycobacterial activity against Mycobacterium tuberculosis H37Rv incubated for 2 weeks in presence of 7H9/glucose medium; assay type: functional; details: 336 h
[8] = test system: Mycobacterium tuberculosis; assay: Antimycobacterial activity against Mycobacterium tuberculosis H37Rv incubated for 2 weeks in presence of 7H9/DPPC medium; assay type: functional; details: 336 h
[9] = test system: Mycobacteroides abscessus; assay: Binding affinity to Mycobacterium abscessus N-terminal His-tagged 3C protease linked full length tRNA (m1-G37) methyltransferase expressed in Escherichia coli BL21(DE3) after 15 mins by mass Spectrometry
Outline: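 Native nanoESI-MS. His-tag was removed with 3C protease before IMAC and gel filtration. TrmD was exchanged into 200 mM ammonium acetate pH 7.0. Protein (20 μM in titration) was equilibrated at room temperature for at least 15 min alone or with ligand (12.5–100 μM; 100 μM for screening) in 5% DMSO. Read-out was ligand occupancy (singly or doubly bound) of the 13+ and 14+ charge states.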

[10] = test system: Mycobacteroides abscessus; assay: Binding affinity to Mycobacterium abscessus N-terminal His-tagged 3C protease linked full length tRNA (m1-G37) methyltransferase expressed in Escherichia coli BL21(DE3) by reverse isothermal titration calorimetry
Outline: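 Reverse ITC at 25 °C. 420 μM TrmD was injected into 35 μM ligand in the cell. Buffer was 50 mM HEPES pH 7.5, 500 mM NaCl, 5% glycerol with DMSO; blank titrations were subtracted. Data were fitted to a one-site binding model, otherwise as for forward titrations.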

SMILES | ΔTm [1] | Kd [2] | also measured
N#Cc1c(N)n[nH]c1-c1ccc2cc[nH]c2c1 | 4.4 °C | 5 µM | –
CCOc1cccc(COC(=O)c2cn[nH]c2)c1 | 3.1 °C | 11 µM | –
COc1cccc(Cn2ccc3ccc(-c4cc(N)n[nH]4)cc32)c1 | 4.6 °C | 13 µM | –
Nc1cc(-c2ccc3cc[nH]c3c2)[nH]n1 | 1.1 °C | 110 µM | ΔTm [3]: 4.8 °C
N#Cc1c(N)n[nH]c1-c1ccc2ccn(Cc3ccc(O)nc3)c2c1 | 8.3 °C | 1.3 µM | –
N#Cc1c(N)n[nH]c1-c1ccc2ccn(Cc3ccc(CN4CCCC4)cn3)c2c1 | 12 °C | 92 µM | MIC [4]: 50 µM (≈ 19.9 µg/mL)
O=C(OCc1ccc([N+](=O)[O-])cc1)c1cn[nH]c1 | 0.4 °C | – | –
N#Cc1c(N)n[nH]c1-c1ccc2ccn(Cc3cccnc3)c2c1 | 10.5 °C | 0.18 µM | –
N#Cc1ccccc1Cn1ccc2ccc(-c3cc(N)n[nH]3)cc21 | 4.4 °C | 12 µM | –
COc1cccc(-c2cc(N)n[nH]2)c1 | – | – | ΔTm [3]: -0.5 °C
COC(=O)COc1cccc(COC(=O)c2cn[nH]c2)c1 | 2.6 °C | 10 µM | –
Nc1cc(-c2ccc3ccn(Cc4ccc(CN5CCCC5)cc4)c3c2)[nH]n1 | 7 °C | 490 µM | MIC [4]: 50 µM (≈ 18.6 µg/mL); MIC [5]: 25 µM; MIC [6]: 100 µM; MIC [7]: 12.5 µM; MIC [8]: 6.3 µM
OB(O)c1ccc2cc[nH]c2c1 | – | 260 µM | ΔTm [3]: 4 °C
Nc1cc(-c2ccccc2)n[nH]1 | – | – | ΔTm [3]: 1.5 °C
CC(C)N1CCN(Cc2ccc(Cn3ccc4ccc(-c5[nH]nc(N)c5C#N)cc43)cc2)CC1 | 11.9 °C | – | MIC [4]: 50 µM (≈ 22.7 µg/mL); MIC [5]: 6.3 µM; MIC [6]: 12.5 µM; MIC [7]: 2.3 µM; MIC [8]: 1.6 µM
COC(=O)c1ccc(COC(=O)c2cn[nH]c2)cc1 | 0.9 °C | – | –
N#Cc1cccc(COC(=O)c2cn[nH]c2)c1 | 2.8 °C | 30 µM | –
COc1ccc(Cn2ccc3ccc(-c4cc(N)n[nH]4)cc32)cc1 | 3.4 °C | 59 µM | –
Cc1c(N)n[nH]c1-c1ccc2ccn(Cc3ccc(CN4CCCC4)cc3)c2c1 | 6.1 °C | – | –
O=C(OCc1ccccc1)c1cn[nH]c1 | 3.1 °C | 33 µM | –
CCOC(=O)c1cn[nH]c1 | 0.4 °C | 89 µM | ΔTm [3]: 4 °C
N#Cc1c(N)n[nH]c1-c1ccc2ccn(Cc3ccncc3)c2c1 | 11.5 °C | 0.12 µM | MIC [4]: 50 µM (≈ 15.7 µg/mL); MIC [5]: 50 µM; MIC [6]: > 100 µM
COc1ccc(-c2cc(N)[nH]n2)cc1 | – | 170 µM | ΔTm [3]: 3 °C
COc1cc(COC(=O)c2cn[nH]c2)cc(-c2cccnc2)c1 | 3.8 °C | 6.7 µM | –
N#Cc1c(N)n[nH]c1-c1ccc2ccn(Cc3ccccc3)c2c1 | 10.1 °C | – | Activity [9]: Active

SMILES | ΔTm [1] | Kd [2] | also measured
Cc1ccc(-c2cc(N)[nH]n2)cc1 | – | – | ΔTm [3]: 1.4 °C
N#Cc1c(N)n[nH]c1-c1ccc2ccn(Cc3ccccn3)c2c1 | 8.3 °C | 0.5 µM | –
CCOC(=O)c1cnn(CC#Cc2cc(COC(=O)c3cn[nH]c3)cc(OC)c2)c1 | 9.6 °C | 4.6 µM | –
COc1cc(COC(=O)c2cn[nH]c2)cc(Cc2cccnc2)c1 | 3 °C | 12 µM | –
CCNC(=O)c1cn[nH]c1 | – | – | ΔTm [3]: 0.4 °C
N#Cc1c(N)n[nH]c1-c1ccc2ccn(Cc3ccc(CN4CCCCC4)cc3)c2c1 | 12.6 °C | – | MIC [4]: 50 µM (≈ 20.5 µg/mL); MIC [5]: 50 µM; MIC [6]: 100 µM; MIC [7]: 25 µM
N#Cc1c(N)n[nH]c1-c1ccc2ccn(Cc3cccnc3O)c2c1 | 5.5 °C | 3.2 µM | –
O=C(OCc1cccc(OCCc2ccccc2)c1)c1cn[nH]c1 | 3 °C | – | –
O=C(OCc1cccc(OCc2ccccn2)c1)c1cn[nH]c1 | 2.5 °C | – | –
COc1cccc(COC(=O)c2cn[nH]c2)c1 | 3.5 °C | 14 µM | –
CN1CCCC(Cn2ccc3ccc(-c4[nH]nc(N)c4C#N)cc32)C1 (racemic) | 10.9 °C | 0.36 µM | Activity [10]: Active
N#Cc1c(N)n[nH]c1-c1ccc2ccn(Cc3ccnc4ccccc34)c2c1 | 10.3 °C | – | –
N#Cc1c(N)n[nH]c1-c1ccc2ccn(Cc3ccc(CN4CCCC4)cc3)c2c1 | 12.9 °C | 27 µM | MIC [4]: 50 µM (≈ 19.8 µg/mL); MIC [6]: > 100 µM; MIC [7]: 25 µM; MIC [8]: 12.5 µM; Activity [9]: Active
OB(O)c1ccc2[nH]ccc2c1 | – | – | ΔTm [3]: 1.3 °C
Nc1cc(-c2ccc3ccn(Cc4ccc(CN5CCCCC5)cc4)c3c2)[nH]n1 | 7.2 °C | – | MIC [4]: 50 µM (≈ 19.3 µg/mL); MIC [5]: 50 µM; MIC [6]: > 100 µM; MIC [7]: 25 µM; MIC [8]: 12.5 µM
Nc1cc(-c2ccc3ccn(Cc4ccccn4)c3c2)[nH]n1 | 3.1 °C | 12 µM | –
CN1CCCCC1Cn1ccc2ccc(-c3[nH]nc(N)c3C#N)cc21 (racemic) | 8.8 °C | 0.59 µM | –
NC(=O)c1ccccc1Cn1ccc2ccc(-c3cc(N)n[nH]3)cc21 | 1.4 °C | – | –
N#Cc1c(N)n[nH]c1-c1ccc2c(Cl)cn(Cc3cccnc3)c2c1 | 5.8 °C | 8.5 µM | –
Nc1cc(-c2ccc3ccn(Cc4ccccc4)c3c2)[nH]n1 | 3.4 °C | 19 µM | Activity [9]: Active
O=C(O)c1ccc2cc[nH]c2c1 | – | – | ΔTm [3]: -0.6 °C
N#Cc1c(N)n[nH]c1-c1ccc2ccn(Cc3ccc(CN4CCOCC4)cc3)c2c1 | 12.6 °C | – | MIC [4]: 50 µM (≈ 20.6 µg/mL); MIC [5]: 50 µM; MIC [6]: > 100 µM; MIC [7]: 100 µM; MIC [8]: 50 µM
CN1CCN(Cc2ccc(Cn3ccc4ccc(-c5[nH]nc(N)c5C#N)cc43)cc2)CC1 | 12 °C | 73 µM | MIC [4]: 50 µM (≈ 21.3 µg/mL); MIC [5]: 25 µM; MIC [7]: 12.5 µM; MIC [8]: 6.3 µM
COc1cc(COC(=O)c2cn[nH]c2)cc(N2CCCC2)c1 | 3 °C | 10 µM | –
